PubChem BioAssay AID704 (The Scripps Research Institute Molecular Screening Center, 2007)
The campaign covered roughly 97,000 compounds. About 770 (0.79%) were called active. The sample holds actives, similar compounds and a random draw of the others, so the mix is not that of the screen. Unmarked numbers belong to inactive results.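 How the source made its calls: active means inhibition above the screen-wide mean plus 3 SD (cut at about 35% in these data); inactive means the rest.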

Target: Protein Rev (Human immunodeficiency virus type 1 group M subtype B (isolate WMJ22)) (UniProt P05866)
Experiment: HIV-1 Rev-RRE binding inhibitors, primary screen, biochemical, FRET, protein-RNA interaction (AID 704);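 further: 0% = median DMSO wells and 100% = median Neomycin B control wells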
Details: Rev peptide-RRE RNA binding, at 8 µM, stronger effect = higher value
Procedure, shortened: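 Test system: Cy5-tagged RRE RNA duplex with fluorescein-tagged Rev peptide; Probe or stimulus: labelled Rev peptide; Schedule: 5 min preincubation and 15 min binding, 25 °C; Signal: FRET fluorescence readout; Evaluation: % inhibition from 671/540 nm acceptor-to-donor ratio, scaled between controls; Control set: DMSO and neomycin B.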

Chain of Protein Rev (Human immunodeficiency virus type 1 group M subtype B (isolate WMJ22)) (P05866 whole entry, looked up): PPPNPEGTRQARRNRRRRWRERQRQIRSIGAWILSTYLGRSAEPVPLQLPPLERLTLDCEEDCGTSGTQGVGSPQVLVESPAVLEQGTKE

Question: Which inhibition does the source give for `Cc1ccc(-n2nc3cc(C)c(NC(=O)c4cccnc4)cc3n2)cc1` here?
Answer: 6.32%

Question: For `O=C(NCc1cccnc1)c1cccnc1Sc1ccc(Cl)cc1`, which inhibition is on record?
Answer: 5.95%

Question: How did the inhibition turn out when `CCCN1CC=C2C(C#N)=C(N)C(C#N)(C#N)C(c3cc(OC)ccc3OC)C2C1` (stereo not drawn) was run?
Answer: 71.8% (active)

Question: `O=c1oc2cc(O)ccc2cc1-c1ccc(F)cc1` was tested. Which inhibition did it give?
Answer: 10.2%

Question: How did the inhibition turn out when `CC(C)OC(=O)CN1C(=O)C(=O)c2ccccc21` was run?
Answer: 9.74%

Question: `CC(=O)Nc1cccc(Oc2cc(C#N)c(C#N)cc2N2CCOCC2)c1` was tested. Which inhibition did it give?
Answer: 5.35%

Question: How did the inhibition turn out when `CN(C)CCNC(=O)Nc1cccc(Cl)c1Cl` was run?
Answer: 2.97%

Question: `Cc1cc(C)cc(OCC(=O)NNC(=O)c2cc3ccccc3oc2=O)c1` was tested. Which inhibition did it give?
Answer: 3.32%

Question: How did the inhibition turn out when `CCN(CC)c1ccc(NC(=O)c2ccc(Cl)nc2)cc1` was run?
Answer: -7.72%

Question: Which inhibition does the source give for `CCC(=O)N(Cc1ccccc1)c1ccccn1` here?
Answer: 7.11%

Question: Which inhibition does the source give for `O=C(Nc1ccc(-n2ccnc2P(=O)(O)c2ccccc2)cc1)c1ccccc1Br` here?
Answer: -0.76%

Question: Which inhibition does the source give for `Cc1ccc(S(=O)(=O)Nc2nc3ccccc3nc2N2CCc3ccccc3C2)cc1` here?
Answer: 6.67%

Question: With `Cc1c(-c2ccccc2)cn2c1-c1ccc(C)n1CC2` as the molecule, how does the inhibition read?
Answer: 47.1% (active)

Question: For `Cc1ccccc1NC(=O)c1ccccc1`, which inhibition is on record?
Answer: 3.87%

Question: With `COc1cccc2c1OCC(C(=O)NCc1ccc(Cl)cc1Cl)=C2` as the molecule, how does the inhibition read?
Answer: 10.5%

Question: How did the inhibition turn out when `CN1/C(=C\C(=O)c2oc3ccccc3c2N)C(C)(C)c2ccccc21` was run?
Answer: 6.51%

Question: `CC1=NN(c2cccc(Cl)c2)C(=O)C12CC(C)=C(C)CS2` (stereo not drawn) was tested. Which inhibition did it give?
Answer: 16.6%

Question: With `COC(=O)C1=C(C)OC(N)=C(C#N)C1c1cc(OC)ccc1OC` (stereo not drawn) as the molecule, how does the inhibition read?
Answer: 9.18%

Question: Which inhibition does the source give for `CN1/C(=c2/s/c(=C3/C(=O)N(c4ccccc4)NC3=Nc3ccccc3)n(C)c2=O)C(C)(C)c2ccccc21` here?
Answer: 96.1% [fluorescence artefact?] (active)

Question: For `Cc1ccc(-n2c(C)cc(/C=C(\C#N)C(=O)NCC3CCCO3)c2C)cc1` (stereo not drawn), which inhibition is on record?
Answer: -6.05%

Question: `Cc1cccc(COc2ccccc2/C=N/Nc2ccc([N+](=O)[O-])cc2)c1` was tested. Which inhibition did it give?
Answer: 64% (active)

Question: How did the inhibition turn out when `CS(=O)(=O)c1ccc2c(c1)SC1=NC(=O)/C(=C/c3ccco3)C(=N)N12` was run?
Answer: 36.1% (active)

Question: How did the inhibition turn out when `CCOc1cccc(-n2nnnc2-c2ccc(OC)cc2)c1` was run?
Answer: 1.17%

Question: With `COC(=O)C1=C(C)NC(=O)NC1/C=C/c1ccccc1` (stereo not drawn) as the molecule, how does the inhibition read?
Answer: 7.27%

Question: For `CCOC(=O)CSc1ncc(-c2cccc(Cl)c2)cn1`, which inhibition is on record?
Answer: 8.5%

Question: How did the inhibition turn out when `COC(=O)/C(NC(C)=O)=C(\C)c1ccc(Cl)cc1` was run?
Answer: 1.2%

Question: How did the inhibition turn out when `CS(=O)(=O)n1nc(-c2ccccc2)nc1NCc1ccco1` was run?
Answer: 7.66%

Question: With `CCCNC(=O)c1c(N)n(-c2ccc(S(N)(=O)=O)cc2)c2nc3ccccc3nc12` as the molecule, how does the inhibition read?
Answer: 1.66%

Question: With `O=C(C1=C(O)C(=O)N(c2ncccn2)C1c1cccs1)c1ccco1` (stereo not drawn) as the molecule, how does the inhibition read?
Answer: 46.5% (active)

Question: Which inhibition does the source give for `Cc1ccc(-c2nnc(C)c(N3CC(C)OC(C)C3)n2)cc1` (stereo not drawn) here?
Answer: 5.11%

Question: Which inhibition does the source give for `c1ccc(-c2csc(N3CCc4ccccc4C3)n2)cc1` here?
Answer: 3.58%

Question: Which inhibition does the source give for `CCCCN(CC)CCCNC(=O)CS(=O)(=O)Cc1nc(-c2cccc(OC)c2)oc1C` here?
Answer: -1.81%

Question: With `Cc1ccc(Sc2cc(N3CCOCC3)nc(-c3ccccc3)n2)cc1` as the molecule, how does the inhibition read?
Answer: 12.8%

Question: How did the inhibition turn out when `CC(C)c1cc(C(N)=O)c(NC(=O)c2cccc(COc3ccc(Br)cc3)c2)s1` was run?
Answer: 15.9%

Question: For `Cc1ccc(S(=O)(=O)/N=C(/Nc2ccccn2)c2ccc(Cl)cc2)cc1`, which inhibition is on record?
Answer: 3.03%

Question: How did the inhibition turn out when `COc1ccccc1NC(=O)C1=C(C)NC2=C(C(=O)CCC2)C1c1ccc(C)o1` (stereo not drawn) was run?
Answer: -3.73%

Question: For `CCOC(=O)c1c(NC(=S)NC(=O)c2ccco2)sc2c1CCCC2`, which inhibition is on record?
Answer: 0.19%

Question: With `Cc1ccccc1N/N=C/c1ccc(N2CCOCC2)cc1` as the molecule, how does the inhibition read?
Answer: 6.17%

Question: How did the inhibition turn out when `Cn1c2c(c(=O)n(C)c1=O)C(c1cccc([N+](=O)[O-])c1)Nc1ccccc1O2` (stereo not drawn) was run?
Answer: 0.04%

Question: Which inhibition does the source give for `CC(=O)c1ccc(S(=O)(=O)N2CCN(c3nc4c(C)c(C)ccc4cc3C#N)CC2)cc1` here?
Answer: 9.9%

Question: How did the inhibition turn out when `CCS(=O)(=O)Nc1ccc(C2=NN(S(=O)(=O)c3ccc(F)cc3)C(c3ccco3)C2)cc1` (stereo not drawn) was run?
Answer: 3.07%

Question: `Cc1nc(-c2ccccc2)sc1-c1nc(-c2ccccc2)ncc1S(=O)(=O)c1ccccc1` was tested. Which inhibition did it give?
Answer: 2.59%

Question: For `CCCCCCc1cc2cc(-c3nnc(-c4ccccc4)o3)c(=O)oc2cc1O`, which inhibition is on record?
Answer: 136% [fluorescence artefact?] (active)

Question: For `CC(=O)Nc1ccc(S(=O)(=O)N2CCN(C(=O)c3ccccc3F)CC2)cc1`, which inhibition is on record?
Answer: 4.25%

Question: Which inhibition does the source give for `CCN(CC)c1ccc2cc(C(=O)O)c(=O)oc2c1` here?
Answer: 11%

Question: `COC(=O)c1c(-c2cccs2)csc1NC(=O)CSc1ncnc2sc(C)c(C)c12` was tested. Which inhibition did it give?
Answer: 6.95%

Question: Which inhibition does the source give for `CCN(CC)C(=O)CSc1ncnc2c1cnn2-c1ccccc1` here?
Answer: 9.25%

Question: `CCOCC(=O)Nc1sc2c(c1C(=O)OCC)CCCC2` was tested. Which inhibition did it give?
Answer: 10.1%

Question: With `COc1cc(C(=O)OC(C)C(=O)NCC2CCCCC2)cc(NC(=O)c2ccco2)c1OC` (stereo not drawn) as the molecule, how does the inhibition read?
Answer: -0.95%

Question: How did the inhibition turn out when `O=c1c2ccccc2nc2n1C(CSc1ccc(Cl)cc1)CN2` (stereo not drawn) was run?
Answer: 6.92%

Question: Which inhibition does the source give for `Cc1ccc(C)c(NC(=O)C2Cc3ccccc3CN2C(=O)OCc2ccccc2)c1` (stereo not drawn) here?
Answer: 15.4%

Question: How did the inhibition turn out when `Cc1ccc(S(=O)(=O)C(C#N)c2nc3ccccc3nc2N2CCCC2)cc1C` (stereo not drawn) was run?
Answer: 80% [fluorescence artefact?] (active)

Question: How did the inhibition turn out when `N#C/C(=C(/O)COc1cccc2ccccc12)c1nc2ccccc2[nH]1` was run?
Answer: 8.41%

Question: With `CCOCCOCCC(C(=O)O)P(=O)(c1ccccc1)c1ccccc1` (stereo not drawn) as the molecule, how does the inhibition read?
Answer: 0.47%

Question: For `CN(c1ccccc1)c1ccc(/C=c2\s/c(=C(/C#N)C(=O)C(C)(C)C)n(Cc3ccco3)c2=O)cc1`, which inhibition is on record?
Answer: 117% [fluorescence artefact?] (active)

Question: For `COc1cccc(OC)c1C(=O)Nc1ccc(N2CCCCC2)cc1`, which inhibition is on record?
Answer: 4.3%

Question: `CCCn1c(O)c(CN2CCCC(C)C2)c(C)c(C#N)c1=O` (stereo not drawn) was tested. Which inhibition did it give?
Answer: 42.6% (active)

Question: How did the inhibition turn out when `COc1nc(NC2CCCCC2)nc(N2CCCCCC2)n1` was run?
Answer: 2.85%
